This passage reports inhibition results from PubChem BioAssay AID1885 (Broad Institute, 2009).

Out of some 300,000 compounds screened, about 4,400 (1.5%) were called active. This is one part of a sample in which actives are shown more often than they occur. A number with no mark means an inactive call.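 The calls were made as follows: active = mean inhibition across valid replicates above about 55% (limit read from the data); inconclusive = mean below that limit but half or more replicates reach it; inactive = mean below it, under half of replicates reach it.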

For orientation: inhibition means the relative decrease from the control value, in per cent.

A short description of this assay: Trypanosoma cruzi replication blockers in host cells – luminescence, NIH3T3 host cells, primary screen (AID 1885).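 Also: signal also drops with host cell toxicity which is not excluded here; 0% = plate median of DMSO wells and 100% = zero luminescence signal; higher percent means less beta-gal luminescence so fewer parasites.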 The settings on record: T. cruzi beta-gal in NIH3T3, luminescence, 90 h; stronger effect = higher value; concentration not given here. The gist of the method: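 System: mouse NIH/3T3 fibroblasts infected with β-gal-expressing T. cruzi Tulahuen C4 / Input: NIH/3T3 cells, 5,000 per well / Buffer or medium: Low-serum DMEM with 2% FBS / Probe or stimulus: 5000 reporter trypomastigotes per well / Schedule: ≥90 h infection period, 3 h prior cell attachment / Measured by: GalScreen luminescence, 60 min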
`CN(C)CCN(C(=O)CN1C(=O)c2ccccc2C1=O)c1nc2cc3c(cc2s1)OCCO3`: the inhibition was 66.3% (active).
`Cc1nc(/N=C(\N)NC(=O)NC2CCCCC2)nc2ccccc12`: the inhibition was 10.4%.
As for `COc1ccccc1C(=O)Nc1ccc(Nc2ccccc2)cc1`, the figure is -9%; as for `CC(NS(=O)(=O)c1ccc(Br)cc1)C(=O)NCC1CCCO1` (stereo not given), 0.0781%.
As for `CC(=O)Nc1ccc(Nc2c3ccccc3nc3ccccc23)cc1`, the figure is 59.7% (active).
As for `O=S(=O)(c1ccccc1)N1CCC(c2ccccc2)CC1`, the figure is 0.981%.
Consider `CCN1C(=O)[C@@H]2[C@@H](c3ccc(-c4ccc(OC)cc4)c(OC)c3)N3CCC[C@@]3(C(=O)OC)[C@@H]2C1=O`, for which the inhibition is -10.1%.
As for `CC(C)(C)[C@H]1C=C(C(=O)NCc2ccccc2)O[C@@H](OCc2ccc(CO)cc2)C1`, the figure is 7.55%.
As for `CCCc1nc(NCc2ccc3c(c2)OCO3)c2nnn(Cc3ccccc3Cl)c2n1`, the figure is 11.9%.
On to `Cc1c(NC(=O)C(C)OC(=O)c2c3c(nc4ccccc24)CCC(C)C3)c(=O)n(-c2ccccc2)n1C` (stereo not given), for which the inhibition was -9.27%.
Regarding `CN1CCN(C(=O)c2ccccc2NC(=O)COc2ccccc2Cl)CC1`, the inhibition was -5.23%.
Regarding `O=C(CSc1ncccn1)NCCc1ccccc1`, the inhibition is -13.3%.
As for `Cc1ccc(C)c(NC(=S)NNC(=S)Nc2ccc(C(C)C)cc2)c1`, the figure is 65.3% (active); as for `CC1(C)O[C@H]2CC(=O)OCC23[C@H]2CC[C@@]4(C)[C@H](c5ccoc5)OC(=O)[C@H]5O[C@]54[C@]2(C)C(=O)C[C@@H]13` (stereo not given in full), -3.05%; as for `COc1ccccc1OCCn1c(SCC(N)=O)nc2ccccc21`, -6.95%.
As for `O=[N+]([O-])c1ccccc1OCCCCN1CCCCC1`, the figure is 1.28%; as for `Cc1nc2ccccc2nc1N/N=C/c1ccc(O)cc1O`, 60% (active); as for `N#Cc1ccc(-c2ccc(Cl)cc2)nc1Oc1ccc(F)cc1`, 14.3%.
As for `Cc1c(Cl)cccc1NC(=S)N(Cc1ccccc1)Cc1cccnc1`, the figure is 18.3%.
Regarding `COc1ccc(S(=O)(=O)N2CCCCC2)cc1NC(=O)C1CC(=O)N(c2ccc3c(c2)OCCO3)C1` (stereo not given), the inhibition was -2.94%.
As for `Cc1ccc2nc(N3CCN(C(=O)c4ccco4)CC3)sc2c1`, the figure is -3.92%; as for `CCc1ccc(S(=O)(=O)N/N=C\c2ccc([N+](=O)[O-])o2)cc1`, 19%; as for `COc1ccc(-c2nc(CCNC(=O)c3ccc(Br)o3)cs2)cc1`, 9.33%.
As for `CC(=O)N(CCCN(C)C)c1nc2ccc(C)cc2s1`, the figure is 57.7% (active).
As for `COc1ccc(CCNC(=O)C(=O)NCC2CCCN2S(=O)(=O)c2cccs2)cc1OC` (stereo not given), the figure is 17.5%; as for `COc1cc(/C=C2/SC(=S)N(Cc3ccccc3)C2=O)cc(OC)c1O`, -5.6%; as for `CC(=O)c1cc(CN2CCC(n3nccc3NC(=O)c3ccccc3Cl)CC2)cs1`, 9.08%.
For the molecule `O=C(CCC1CCCN(Cc2ccc(O)c(Cl)c2)C1)NCc1ccccc1F` (stereo not given), the inhibition is 65.4% (active).
As for `Oc1ccc(CN2CCN(c3ncccn3)CC2)cc1`, the figure is -5.02%; as for `COc1cc(CNCc2ccc3c(c2)OCO3)c([N+](=O)[O-])cc1OC`, 9.09%; as for `S=C(Nc1ccc(Br)cc1Cl)NC1CCN(Cc2ccccc2)CC1`, 60.4% (active).
As for `COc1ccc(NC(=O)N2CCCC(C(=O)Nc3ccccc3OC)C2)cc1` (stereo not given), the figure is -10.9%; as for `Cc1onc(-c2ccccc2Cl)c1C(=O)N(Cc1ccc(N(C)C)cc1)C(C)C`, 37.7%.
As to `O=C(Nc1ccc(Sc2ccc(Br)cc2)cc1)c1ccco1`, the inhibition is -17.4%.
As for `COc1ccc(NC(=O)CN(C)C(=O)/C=C/c2cn(Cc3ccccc3)nc2-c2cccnc2)cc1`, the figure is 4%; as for `COc1ccc(NC(=O)CCNC(=O)Cn2cnc3sc4c(c3c2=O)CCCC4)cc1OC`, -2.4%.
For the molecule `Cc1ccc(S(=O)(=O)c2c[nH]c3ccc(Cl)cc3c2=O)cc1`, the inhibition is 5.53%.
As for `O=C(Nc1ccccc1Cl)N1CCN(c2ccc3nncn3n2)CC1`, the figure is -2.95%; as for `CCSc1nc2sc3c(c2c(=O)n1-c1ccc(C)cc1)CCN(C)C3`, 21.6%.
As for `c1ccc(Nc2nc(-c3ccncc3)cs2)nc1`, the figure is 64% (active).
Consider `CN1CCN(c2ccc(NC(=O)c3ccc4c(c3)[nH]c(=O)n4Cc3ccc(F)cc3)cc2)CC1`, for which the inhibition was 65.8% (active).
As for `CC(=O)N1CCN(CC(C)(C)NS(=O)(=O)c2ccc(C)cc2)CC1`, the figure is 11.8%; as for `COc1cc(C(=O)Nc2oc(-c3ccccc3)c(-c3ccccc3)c2C#N)cc(OC)c1OC`, 12.7%; as for `CCCCCC(=O)N1CCN(S(=O)(=O)c2ccc3c(c2)OCCCO3)CC1`, -5.19%.
As for `O=C(NCc1ccccc1)C1=C[C@H](C2CC2)C[C@H](OCc2ccc(CO)cc2)O1`, the figure is 15%; as for `O=C1c2ccccc2S(=O)(=O)c2cc(N3CCN(c4ccccn4)CC3)ccc21`, -2.13%; as for `O=C(NC(=S)Nc1ccccc1C(=O)O)c1ccc(-c2ccc(Br)cc2)o1`, 61.6% (active).
Take `Cc1ccc(-c2nn(-c3ccccc3)cc2C(=O)NCCCN2CCCC2=O)cc1`: the inhibition was -2.8%.
As for `c1ccc(COc2ccccc2CNCc2cccnc2)cc1`, the figure is 69.7% (active); as for `CC(=O)c1ccc(S(=O)(=O)NCc2nnnn2-c2ccccc2)cc1`, -4.22%; as for `CS(=O)(=O)N(CC(=O)N1CCc2ccccc2C1)c1ccc(Br)cc1`, 17.3%.
For `CNC(=S)N/N=C/c1ccc(N2CCOCC2)s1`, the inhibition was 57.6% (active).
As for `Cc1nn(C)cc1/C=N/NC(=O)c1sc2ccccc2c1Cl`, the figure is -4.55%; as for `Cc1ccc(Cc2nnc(SCC(=O)Nc3ccc(C)cc3C)[nH]c2=O)cc1`, -8.53%; as for `O=C(NCC(c1cccs1)N1CCOCC1)c1cc(Cl)ccc1[N+](=O)[O-]` (stereo not given), -4.39%.
As for `O=C(CCN1CCN(C/C=C/c2ccccc2)CC1)Nc1ccccc1Cl`, the figure is 33.5%; as for `COCCN1C(=O)N(c2ccc(Cl)cc2)C(=O)C1CC(=O)Nc1cc(OC)cc(OC)c1` (stereo not given), -12.9%; as for `CCc1ccc2nc(N(CCCN(C)C)C(=O)c3ccc4c(c3)OCCO4)sc2c1`, 55.2% (active).
As for `O=C(C1=C[C@H](c2coc3ccccc3c2=O)C[C@H](OCc2ccc(CO)cc2)O1)N1CCN(Cc2ccccc2)CC1`, the figure is 33.6%; as for `CC(C)(C)NC(=O)Cn1cnc2cc([N+](=O)[O-])ccc2c1=O`, 33.5%.
